Measured values as given in ChEMBL document CHEMBL2163274, “Heterocyclic methylsulfone hydroxamic acid LpxC inhibitors as Gram-negative antibacterial agents” (Bioorg Med Chem Lett, 2012).
Values after ≈ are worked out from the molar mass of the structure shown.

Target: T1, UDP-3-O-acyl-N-acetylglucosamine deacetylase (Pseudomonas aeruginosa, UniProt B5ATN6)
T1 sequence (B5ATN6 whole entry): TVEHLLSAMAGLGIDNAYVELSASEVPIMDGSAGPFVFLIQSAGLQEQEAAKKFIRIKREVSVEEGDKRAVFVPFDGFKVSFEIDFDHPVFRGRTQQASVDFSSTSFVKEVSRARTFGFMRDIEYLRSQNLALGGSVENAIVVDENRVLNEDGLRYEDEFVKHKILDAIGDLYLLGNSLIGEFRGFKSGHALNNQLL
Assay: Inhibition of Pseudomonas aeruginosa LpxC
Conditions: not given

Row | Structure (SMILES) | IC50 [nM]
1 | C[C@@](CCn1cc(-c2ccc(Cl)c(Cl)c2)nn1)(C(=O)NO)S(C)(=O)=O | 1.67
2 | C[C@@](CCn1cc(-c2ccc(F)c(F)c2)nn1)(C(=O)NO)S(C)(=O)=O | 1.87
3 | CC(CCc1cc(-c2cccc(Cl)c2Cl)on1)(C(=O)NO)S(C)(=O)=O (racemic) | 2.66
4 | CC(CCc1cc(-c2cccc(F)c2)on1)(C(=O)NO)S(C)(=O)=O (racemic) | 6.75
5 | CC(CCc1cc(-c2ccccc2F)on1)(C(=O)NO)S(C)(=O)=O (racemic) | 8.31
6 | Cc1ccc(-c2cc(CCC(C)(C(=O)NO)S(C)(=O)=O)on2)cc1 (racemic) | 2.93
7 | CC(CCc1cc(-c2cccc(F)c2F)no1)(C(=O)NO)S(C)(=O)=O (racemic) | 6.81
8 | CC(CCc1cn(-c2ccccc2)nn1)(C(=O)NO)S(C)(=O)=O (racemic) | 3
9 | CC(CCc1cnn(-c2ccccc2)c1)(C(=O)NO)S(C)(=O)=O (racemic) | 13.5
10 | CC(CCc1nnc(-c2ccccc2)[nH]1)(C(=O)NO)S(C)(=O)=O (racemic) | > 100
11 | CC(CCc1nc(-c2ccccc2)no1)(C(=O)NO)S(C)(=O)=O (racemic) | > 100
12 | CC(CCc1cc(-c2ccccc2)n[nH]1)(C(=O)NO)S(C)(=O)=O (racemic) | > 100
13 | CC(CCn1ncc(-c2ccccc2)n1)(C(=O)NO)S(C)(=O)=O (racemic) | > 100

Test system: Pseudomonas aeruginosa
Assay: Antibacterial activity against multi efflux pump knock out Pseudomonas aeruginosa PA3919
Format: functional
Conditions: not given
Method in brief: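 MIC in µg/ml against P. aeruginosa PA-3919, which lacks multiple efflux pumps. The strain is used to tell whether a compound is a substrate of these pumps.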

Row | Structure (SMILES) | MIC [µg/mL]
14 | C[C@@](CCn1ccc(-c2ccccc2)cc1=O)(C(=O)NO)S(C)(=O)=O | 0.06 (≈ 0.165 µM)
15 | C[C@@](CCn1cc(-c2ccc(Cl)c(Cl)c2)nn1)(C(=O)NO)S(C)(=O)=O | < 0.06
16 | C[C@@](CCn1cc(-c2ccc(F)c(F)c2)nn1)(C(=O)NO)S(C)(=O)=O | 0.06 (≈ 0.16 µM)
17 | CC(CCc1cc(-c2cccc(Cl)c2Cl)on1)(C(=O)NO)S(C)(=O)=O (racemic) | 0.06 (≈ 0.147 µM)
18 | CC(CCc1cc(-c2cccc(F)c2)on1)(C(=O)NO)S(C)(=O)=O (racemic) | < 0.06
19 | CC(CCc1cc(-c2ccccc2F)on1)(C(=O)NO)S(C)(=O)=O (racemic) | 0.06 (≈ 0.168 µM)
20 | Cc1ccc(-c2cc(CCC(C)(C(=O)NO)S(C)(=O)=O)on2)cc1 (racemic) | < 0.06
21 | CC(CCc1cc(-c2cccc(F)c2F)no1)(C(=O)NO)S(C)(=O)=O (racemic) | < 0.06
22 | CC(CCc1cn(-c2ccccc2)nn1)(C(=O)NO)S(C)(=O)=O (racemic) | 0.5 (≈ 1.48 µM)
23 | CC(CCc1cnn(-c2ccccc2)c1)(C(=O)NO)S(C)(=O)=O (racemic) | 0.5 (≈ 1.48 µM)
24 | CC(CCc1nnc(-c2ccccc2)[nH]1)(C(=O)NO)S(C)(=O)=O (racemic) | 64 (≈ 189 µM)
25 | CC(CCc1nc(-c2ccccc2)no1)(C(=O)NO)S(C)(=O)=O (racemic) | 0.5 (≈ 1.47 µM)
26 | CC(CCc1cc(-c2ccccc2)n[nH]1)(C(=O)NO)S(C)(=O)=O (racemic) | 4 (≈ 11.9 µM)
27 | CC(CCn1ncc(-c2ccccc2)n1)(C(=O)NO)S(C)(=O)=O (racemic) | 0.5 (≈ 1.48 µM)

Test system: Pseudomonas aeruginosa
Assay: Antibacterial activity against Pseudomonas aeruginosa PAO1
Format: functional
Conditions: not given
Method in brief: (§1)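 MIC in µg/ml against P. aeruginosa strains with fully functioning efflux pumps. PAO1 is wild type and efflux pump competent.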

Row | Structure (SMILES) | MIC [µg/mL]
28 | C[C@@](CCn1cc(-c2ccc(Cl)c(Cl)c2)nn1)(C(=O)NO)S(C)(=O)=O | 1 (≈ 2.46 µM)
29 | C[C@@](CCn1cc(-c2ccc(F)c(F)c2)nn1)(C(=O)NO)S(C)(=O)=O | 4 (≈ 10.7 µM)
30 | CC(CCc1cc(-c2ccccc2F)on1)(C(=O)NO)S(C)(=O)=O (racemic) | 1 (≈ 2.81 µM)
31 | Cc1ccc(-c2cc(CCC(C)(C(=O)NO)S(C)(=O)=O)on2)cc1 (racemic) | 1 (≈ 2.84 µM)
32 | CC(CCc1cc(-c2cccc(F)c2F)no1)(C(=O)NO)S(C)(=O)=O (racemic) | 2 (≈ 5.34 µM)
33 | CC(CCc1cn(-c2ccccc2)nn1)(C(=O)NO)S(C)(=O)=O (racemic) | 8 (≈ 23.6 µM)
34 | CC(CCc1cnn(-c2ccccc2)c1)(C(=O)NO)S(C)(=O)=O (racemic) | 8 (≈ 23.7 µM)
35 | CC(CCc1nnc(-c2ccccc2)[nH]1)(C(=O)NO)S(C)(=O)=O (racemic) | > 64
36 | CC(CCc1nc(-c2ccccc2)no1)(C(=O)NO)S(C)(=O)=O (racemic) | 16 (≈ 47.1 µM)
37 | CC(CCc1cc(-c2ccccc2)n[nH]1)(C(=O)NO)S(C)(=O)=O (racemic) | > 64
38 | CC(CCn1ncc(-c2ccccc2)n1)(C(=O)NO)S(C)(=O)=O (racemic) | 32 (≈ 94.6 µM)

Test system: not listed separately
Assay: Lipophilicity, log D of the compound at pH 7.4
Format: physicochemical
Conditions: buffer

Row | Structure (SMILES) | logD
39 | C[C@@](CCc1ccc(-c2ccccc2)cc1)(C(=O)NO)S(C)(=O)=O | 2.24
40 | C[C@@](CCn1ccc(-c2ccccc2)cc1=O)(C(=O)NO)S(C)(=O)=O | 0.8

Test system: Pseudomonas aeruginosa
Assay: Antibacterial activity against Pseudomonas aeruginosa PA7
Format: functional
Conditions: not given
Method in brief: as §1

Row | Structure (SMILES) | MIC [µg/mL]
41 | C[C@@](CCc1ccc(-c2ccccc2)cc1)(C(=O)NO)S(C)(=O)=O | 1 (≈ 2.88 µM)
42 | C[C@@](CCn1ccc(-c2ccccc2)cc1=O)(C(=O)NO)S(C)(=O)=O | 1 (≈ 2.74 µM)
43 | C[C@@](CCn1cc(-c2ccc(Cl)c(Cl)c2)nn1)(C(=O)NO)S(C)(=O)=O | 2 (≈ 4.91 µM)
44 | C[C@@](CCn1cc(-c2ccc(F)c(F)c2)nn1)(C(=O)NO)S(C)(=O)=O | 4 (≈ 10.7 µM)
45 | CC(CCc1cc(-c2ccccc2F)on1)(C(=O)NO)S(C)(=O)=O (racemic) | 2 (≈ 5.61 µM)
46 | Cc1ccc(-c2cc(CCC(C)(C(=O)NO)S(C)(=O)=O)on2)cc1 (racemic) | 2 (≈ 5.68 µM)
47 | CC(CCc1cc(-c2cccc(F)c2F)no1)(C(=O)NO)S(C)(=O)=O (racemic) | 2 (≈ 5.34 µM)
48 | CC(CCc1cn(-c2ccccc2)nn1)(C(=O)NO)S(C)(=O)=O (racemic) | 16 (≈ 47.3 µM)
49 | CC(CCc1cnn(-c2ccccc2)c1)(C(=O)NO)S(C)(=O)=O (racemic) | 32 (≈ 94.8 µM)
50 | CC(CCc1nnc(-c2ccccc2)[nH]1)(C(=O)NO)S(C)(=O)=O (racemic) | > 64
51 | CC(CCc1nc(-c2ccccc2)no1)(C(=O)NO)S(C)(=O)=O (racemic) | 32 (≈ 94.3 µM)
52 | CC(CCc1cc(-c2ccccc2)n[nH]1)(C(=O)NO)S(C)(=O)=O (racemic) | > 64
53 | CC(CCn1ncc(-c2ccccc2)n1)(C(=O)NO)S(C)(=O)=O (racemic) | 32 (≈ 94.6 µM)

Test system: Pseudomonas aeruginosa
Assay: Antibacterial activity against quinolone-resistant Pseudomonas aeruginosa PA3060
Format: functional
Conditions: not given
Method in brief: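 MIC (µg/ml) against quinolone-resistant P. aeruginosa PA-3060, run alongside efflux-competent strains PAO1 and PA-7 and the multi-efflux-pump knockout PA-3919. Some analogs were tested as racemates.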

Row | Structure (SMILES) | MIC [µg/mL]
54 | C[C@@](CCc1ccc(-c2ccccc2)cc1)(C(=O)NO)S(C)(=O)=O | 1 (≈ 2.88 µM)
55 | C[C@@](CCn1ccc(-c2ccccc2)cc1=O)(C(=O)NO)S(C)(=O)=O | 2 (≈ 5.49 µM)
56 | C[C@@](CCn1cc(-c2ccc(Cl)c(Cl)c2)nn1)(C(=O)NO)S(C)(=O)=O | 2 (≈ 4.91 µM)
57 | C[C@@](CCn1cc(-c2ccc(F)c(F)c2)nn1)(C(=O)NO)S(C)(=O)=O | 4 (≈ 10.7 µM)
58 | CC(CCc1cc(-c2cccc(Cl)c2Cl)on1)(C(=O)NO)S(C)(=O)=O (racemic) | 2 (≈ 4.91 µM)
59 | CC(CCc1cc(-c2cccc(F)c2)on1)(C(=O)NO)S(C)(=O)=O (racemic) | 4 (≈ 11.2 µM)
60 | CC(CCc1cc(-c2ccccc2F)on1)(C(=O)NO)S(C)(=O)=O (racemic) | 2 (≈ 5.61 µM)
61 | Cc1ccc(-c2cc(CCC(C)(C(=O)NO)S(C)(=O)=O)on2)cc1 (racemic) | 2 (≈ 5.68 µM)
62 | CC(CCc1cc(-c2cccc(F)c2F)no1)(C(=O)NO)S(C)(=O)=O (racemic) | 4 (≈ 10.7 µM)
63 | CC(CCc1cn(-c2ccccc2)nn1)(C(=O)NO)S(C)(=O)=O (racemic) | 32 (≈ 94.6 µM)
64 | CC(CCc1cnn(-c2ccccc2)c1)(C(=O)NO)S(C)(=O)=O (racemic) | 64 (≈ 190 µM)
65 | CC(CCc1nnc(-c2ccccc2)[nH]1)(C(=O)NO)S(C)(=O)=O (racemic) | > 64
66 | CC(CCc1nc(-c2ccccc2)no1)(C(=O)NO)S(C)(=O)=O (racemic) | > 64
67 | CC(CCc1cc(-c2ccccc2)n[nH]1)(C(=O)NO)S(C)(=O)=O (racemic) | > 64
68 | CC(CCn1ncc(-c2ccccc2)n1)(C(=O)NO)S(C)(=O)=O (racemic) | 64 (≈ 189 µM)
